Data set [1] has as its system HFF. Kind of data set: Toxicity to HFF at highest concentration. It is filed as cell-based. As to conditions: human. The method, boiled down: (§1)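 Host-cell toxicity was tested on non-confluent fibroblast monolayers by 3H-thymidine incorporation, alongside visual inspection of monolayer integrity. Testing ran simultaneously with the parasite inhibition assay, and the highest concentration tested was scored.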

Data set [2] has as its system HFF. Kind of data set: Toxicity to HFF. The format is cell-based. The settings on record: human. The method, boiled down: as §1
Data set [3] addresses T1, Enoyl-acyl carrier reductase (Toxoplasma gondii, UniProt Q6UCJ9).
T1 sequence (Q6UCJ9 whole entry): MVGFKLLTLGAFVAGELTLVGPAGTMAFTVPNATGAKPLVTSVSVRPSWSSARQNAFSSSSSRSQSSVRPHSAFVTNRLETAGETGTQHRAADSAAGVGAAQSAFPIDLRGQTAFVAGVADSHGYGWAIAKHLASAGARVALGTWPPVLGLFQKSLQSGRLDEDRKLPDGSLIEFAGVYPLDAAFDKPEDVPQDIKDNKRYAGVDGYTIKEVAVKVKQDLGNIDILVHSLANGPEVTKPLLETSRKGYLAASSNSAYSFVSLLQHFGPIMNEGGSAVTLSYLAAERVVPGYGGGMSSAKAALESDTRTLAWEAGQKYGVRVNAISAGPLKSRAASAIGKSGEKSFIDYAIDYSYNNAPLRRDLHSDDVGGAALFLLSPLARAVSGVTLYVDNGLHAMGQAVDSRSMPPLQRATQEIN
The data set can be described thus: Inhibition of Toxoplasma gondii enoyl reductase. The method, boiled down: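 Recombinant TgENR (20 nM) was assayed in 100 mM Na/K phosphate pH 7.5, 150 mM NaCl and 100 μM NADH. Compounds were added in DMSO (2% final), and reactions were started at 25°C with 100 μM crotonyl-CoA. NADH consumption was followed at 340 nm.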

The test system of data set [4] is Toxoplasma gondii. The data set can be described thus: Antiparasitic activity against Toxoplasma gondii infected in HFF after 24 hrs by [3H]uracil incorporation assay. The format is functional. A digest of the protocol:
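Human foreskin fibroblasts were infected with T. gondii tachyzoites and given 1 h to invade before inhibitors were added. Cultures ran 3 days, then 3H-uracil was added for a further day. Parasite growth was read as uracil incorporation by liquid scintillation counting. MIC50 and MIC90 are the concentrations giving 50% and 90% growth inhibition. There were 6 replicate samples per group.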

The target of the next data set is CYP2D6 (Homo sapiens, UniProt P10635). Kind of data set: Inhibition of CYP2D6 at 10 uM. The format is ADME. A digest of the protocol: (§2)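 Inhibition was measured against recombinant CYP450 isozymes 2C9, 2D6 and 3A4, each with compound at 10μM, and reported as percent inhibition.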
A short description of data set [5]: Metabolic stability in human liver microsome assessed as compound remaining after 60 mins. As to conditions: liver microsomes, read-out: INH. It is filed as ADME. The method, boiled down:
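Compounds were incubated with pooled human liver microsomes for 60 minutes, and the percentage of parent compound remaining was measured.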
On the technique in general: Liver microsomes are vesicles of endoplasmic reticulum, rich in cytochrome P450 enzymes.

Data set [6] relates to Toxoplasma gondii. Kind of data set: Antiparasitic activity against Toxoplasma gondii RH infected in ip dosed CD1 mouse. The format is functional, organism-based. The method, boiled down:
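CD1 mice were infected intraperitoneally with 2000 RH (Type 1) parasites, a lethal inoculum. Inhibitors were given intraperitoneally at 10mg/kg. Read-outs were peritoneal parasite burden by microscopy at day 5 and survival up to day 5 post-infection. There were 6 mice per group.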

The target in a further data set is CYP2C9 (Homo sapiens, UniProt P11712). Kind of data set: Inhibition of CYP2C9 at 10 uM. It is filed as ADME. The method, boiled down: as §2
In another data set the target is CYP3A4 (Homo sapiens, UniProt P08684). Kind of data set: Inhibition of CYP3A4 at 10 uM. The format is ADME. The method, boiled down: as §2

For orientation: IC50 means the midpoint of a concentration-inhibition curve. A high value points to lower potency. A word on the MIC50: it is an inhibitory concentration at the 50% level, which refers to growth in some studies and to a panel of isolates in others. High values mean weaker potency, low ones greater potency. What is called MIC90 is the lowest concentration that inhibits either 90% of growth or 90% of the strains tested, depending on the study. Lower therefore signals greater potency. One may read the inhibition as the drop in the measured response relative to a control, in per cent. High values mean a strong effect, low ones a weak effect.

The structures appear in SMILES notation. ≈ marks a conversion by molar mass, not a printed value. Calls of active or inactive are those of the source. No cut-off for these calls is given here.

Chain of CYP2C9 (P11712 whole entry): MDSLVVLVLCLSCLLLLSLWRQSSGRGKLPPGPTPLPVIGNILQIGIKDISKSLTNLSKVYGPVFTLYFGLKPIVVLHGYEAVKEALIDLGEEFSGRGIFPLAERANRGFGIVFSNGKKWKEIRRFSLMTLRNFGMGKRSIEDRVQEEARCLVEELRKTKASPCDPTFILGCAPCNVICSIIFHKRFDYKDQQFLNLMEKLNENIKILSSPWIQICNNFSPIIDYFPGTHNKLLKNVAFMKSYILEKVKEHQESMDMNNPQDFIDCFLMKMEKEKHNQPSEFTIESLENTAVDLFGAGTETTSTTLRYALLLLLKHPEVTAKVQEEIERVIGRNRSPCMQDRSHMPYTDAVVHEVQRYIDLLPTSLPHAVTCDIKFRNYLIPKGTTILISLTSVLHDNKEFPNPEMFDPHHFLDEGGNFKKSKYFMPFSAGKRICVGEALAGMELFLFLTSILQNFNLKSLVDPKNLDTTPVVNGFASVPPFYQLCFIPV
Chain of CYP2D6 (P10635 whole entry): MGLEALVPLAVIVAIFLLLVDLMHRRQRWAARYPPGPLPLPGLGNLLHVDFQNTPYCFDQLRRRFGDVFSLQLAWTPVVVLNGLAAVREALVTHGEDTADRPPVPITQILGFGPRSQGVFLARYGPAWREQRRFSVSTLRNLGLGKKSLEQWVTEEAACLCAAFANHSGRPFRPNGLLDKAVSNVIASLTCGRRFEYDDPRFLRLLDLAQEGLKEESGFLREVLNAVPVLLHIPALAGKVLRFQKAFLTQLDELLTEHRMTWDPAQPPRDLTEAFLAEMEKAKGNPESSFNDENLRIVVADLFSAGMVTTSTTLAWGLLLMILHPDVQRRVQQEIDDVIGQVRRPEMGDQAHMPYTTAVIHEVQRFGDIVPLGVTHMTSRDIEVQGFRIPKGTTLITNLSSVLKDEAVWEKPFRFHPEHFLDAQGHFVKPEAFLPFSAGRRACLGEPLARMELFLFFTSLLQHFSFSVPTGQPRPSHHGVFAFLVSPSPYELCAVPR
Chain of CYP3A4 (P08684 whole entry): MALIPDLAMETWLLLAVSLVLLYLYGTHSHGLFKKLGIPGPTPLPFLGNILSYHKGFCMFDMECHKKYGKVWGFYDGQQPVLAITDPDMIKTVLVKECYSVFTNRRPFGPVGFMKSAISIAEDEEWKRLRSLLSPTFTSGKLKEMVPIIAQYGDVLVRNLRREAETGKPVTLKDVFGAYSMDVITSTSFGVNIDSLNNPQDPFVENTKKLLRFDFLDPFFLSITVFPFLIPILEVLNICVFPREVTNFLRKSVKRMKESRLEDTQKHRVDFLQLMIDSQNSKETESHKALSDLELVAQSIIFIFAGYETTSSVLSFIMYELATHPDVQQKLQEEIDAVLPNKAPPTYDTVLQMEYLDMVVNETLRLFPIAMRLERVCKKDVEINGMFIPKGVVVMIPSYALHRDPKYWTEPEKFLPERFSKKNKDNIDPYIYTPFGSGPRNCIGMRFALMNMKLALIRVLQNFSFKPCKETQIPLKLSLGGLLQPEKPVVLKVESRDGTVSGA

In the case of `CCCc1ccc(Oc2ccc([N+](=O)[O-])cc2Cl)c(O)c1`, the Activity entry with HFF [1] is reported as “Non-toxic”. The Activity with HFF [2] turned out to be 1.5 µM. In data set [3], this compound came in with an IC50 of less than 0.02 µM. For the same compound, in the data set with Toxoplasma gondii [4], the MIC50 turned out to be 4 µM (≈ 1.23 µg/mL) and the MIC90 is 6 µM (≈ 1.85 µg/mL).

Consider `Oc1cc(Cl)ccc1Oc1cccnc1`, for which the Activity result in the data set on HFF [1] is given as “Non-toxic”. In the data set with HFF [2], the Activity was more than 6 µM. This compound also returned an IC50 in data set [3] of 2.8 µM. In the data set on Toxoplasma gondii [4], this compound displayed an MIC50 of more than 6 µM and an MIC90 of more than 6 µM.

For `CCCc1ccc(Oc2ccc(C#N)cc2Cl)c(O)c1`, the inhibition at 10 µM at CYP2D6 was less than 22%; against CYP2C9, more than 85%; at CYP3A4, less than 22%. In data set [5], the remaining at 1 h came to 45.1%. Moreover, the Activity entry in the data set on HFF [1] was “Non-toxic”; in the data set on HFF [2], 5 µM. In the data set on Toxoplasma gondii [6], the result was Active. The IC50 in data set [3] is less than 0.02 µM. In the data set on Toxoplasma gondii [4], the MIC50 is 3 µM (≈ 0.863 µg/mL). Besides, the MIC90 against Toxoplasma gondii [4] amounted to 5 µM (≈ 1.44 µg/mL).

Take `CCCc1ccc(Oc2ccc([N+](=O)[O-])cc2[N+](=O)[O-])c(O)c1`: the Activity entry in the data set with HFF [1] is given as “Non-toxic”. In addition, the Activity with HFF [2] is less than 1.5 µM. Further, the IC50 in data set [3] is less than 0.02 µM. Moreover, in the data set with Toxoplasma gondii [4], the MIC50 worked out at 2 µM (≈ 0.637 µg/mL) and the MIC90 came out at 6 µM (≈ 1.91 µg/mL).

As for `Nc1ncccc1C(=O)Nc1cc(Cl)ccc1Oc1ccccc1`, the Activity result in the data set on HFF [1] was “Non-toxic”. In addition, in data set [3], the IC50 is more than 20 µM. In the data set with Toxoplasma gondii [4], this compound yielded an MIC50 of 17 µM (≈ 5.78 µg/mL) and an MIC90 of 24 µM (≈ 8.15 µg/mL).

For the compound `O=c1cc(OCc2ccccc2)ccn1Cc1ccccc1Cl`, in the data set with HFF [1], the Activity entry is recorded as “Non-toxic”. For the same compound, in data set [3], the IC50 was more than 20 µM. Also, in the data set with Toxoplasma gondii [4], the MIC50 was 7 µM (≈ 2.28 µg/mL) and the MIC90 was 15 µM (≈ 4.89 µg/mL).

As for `O=[N+]([O-])c1ccc(Oc2ccc(Cl)cc2O)c(Cl)c1`, the inhibition at 10 µM against CYP2D6 was less than 22%; at CYP2C9, more than 85%; against CYP3A4, less than 22%. The remaining at 1 h in data set [5] worked out at 51.2%. In addition, the Activity result in the data set on HFF [1] was “Non-toxic”; in the data set with HFF [2], 4 µM. In addition, in the data set with Toxoplasma gondii [6], the outcome was Active. In the data set with Toxoplasma gondii [4], this compound returned an MIC50 of 4 µM (≈ 1.2 µg/mL). Besides, the MIC90 in the data set on Toxoplasma gondii [4] is 6 µM (≈ 1.8 µg/mL).

`CCCc1ccc(Oc2ccc([N+](=O)[O-])cc2)c(O)c1`: the Activity result with HFF [1] was “Non-toxic”; in the data set on HFF [2], more than 6 µM. Moreover, in [3], the half-inhibitory concentration (IC50) is less than 0.02 µM. Also, the MIC50 against Toxoplasma gondii [4] was 6 µM (≈ 1.64 µg/mL). This compound came in with an MIC90 with Toxoplasma gondii [4] of more than 6 µM.

For the compound `CCCc1ccc(Oc2cccc(B(O)O)c2)c(O)c1`, in the data set on HFF [1], the Activity entry is “Non-toxic”. In the data set on HFF [2], this compound had an Activity of more than 6 µM. Further, the IC50 in data set [3] was 0.174 µM. In the data set on Toxoplasma gondii [4], this compound gave an MIC50 of 5 µM (≈ 1.36 µg/mL) and an MIC90 of 6 µM (≈ 1.63 µg/mL).

On to `CCCc1cc(O)c(Oc2ccc(C(N)=O)cc2)c(O)c1`, for which, in the data set with HFF [1], the Activity result is “Non-toxic”. The same compound gave an IC50 in [3] of 0.28 µM. Besides, in the data set on Toxoplasma gondii [4], the MIC50 was 20 µM (≈ 5.75 µg/mL) and the MIC90 was more than 24 µM.

In the case of `C/C=C/C=C/C(=O)Nc1ccc(Oc2ccc(Cl)cc2O)cc1`, the Activity with HFF [2] worked out at 6 µM. The IC50 in data set [3] was more than 2 µM. In the data set on Toxoplasma gondii [4], this compound yielded an MIC50 of 6 µM (≈ 1.98 µg/mL) and an MIC90 of more than 6 µM.

On to `CCCc1ccc(Oc2ccc(N)cc2)c(O)c1`, for which the Activity entry in the data set on HFF [1] is recorded as “Non-toxic”. Also, the Activity in the data set on HFF [2] was 3 µM. Moreover, the IC50 in data set [3] was less than 0.02 µM. In the data set on Toxoplasma gondii [4], this compound gave an MIC50 of 6 µM (≈ 1.46 µg/mL) and an MIC90 of more than 6 µM.

For the compound `O=c1cc(OCCCn2c3ccccc3c3ccccc32)ccn1Cc1ccccc1Cl`, the Activity entry with HFF [1] is given as “Non-toxic”. Further, the IC50 in data set [3] was more than 2 µM. In the data set on Toxoplasma gondii [4], the MIC50 was found to be 2 µM (≈ 0.886 µg/mL) and the MIC90 is 14 µM (≈ 6.2 µg/mL).

Turning to `CC(C)(C)C(=O)Oc1cc(Cl)ccc1Oc1ccc(Cl)cc1Cl`, in the data set with HFF [1], the Activity entry is “Non-toxic”. For the same compound, in the data set with HFF [2], the Activity is more than 6 µM. Half-maximal inhibition in [3] (IC50) required 3 µM. For the same compound, in the data set on Toxoplasma gondii [4], the MIC50 amounted to 4 µM (≈ 1.49 µg/mL) and the MIC90 turned out to be 6 µM (≈ 2.24 µg/mL).

For `O=c1cc(OCc2ccccc2)ccn1Cc1ccc([N+](=O)[O-])cc1Cl`, the Activity entry with HFF [1] is given as “Non-toxic”. In data set [3], this compound registered an IC50 of more than 20 µM. In the data set with Toxoplasma gondii [4], this compound had an MIC50 of 3 µM (≈ 1.11 µg/mL) and an MIC90 of 15 µM (≈ 5.56 µg/mL).

Values taken from ChEMBL document CHEMBL1240506, “Identification and development of novel inhibitors of Toxoplasma gondii enoyl reductase” (J Med Chem, 2010).
